Measurements taken from ChEMBL document CHEMBL3784993, “Synthesis and anticancer activity of some 5-fluoro-2'-deoxyuridine phosphoramidates” (Bioorg Med Chem, 2016).

Tests used:
HeLa [1] = assay: Cytotoxicity against human HeLa cells after 72 hrs by SRB assay; format: functional, cell-based
How it was run: (§1)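 SRB protein-stain assay. Cells were seeded at about 10,000 per well and grown 24 h to a partial monolayer. They were then exposed for 72 h at 37 °C (5% CO2, 90% RH) to six concentrations: 0.1, 0.2, 1, 2, 10 and 20 µM. Final DMSO was ≤0.1%. Cells were TCA-fixed and stained with 0.4% SRB, and OD was read at 490 nm. Survival was expressed versus untreated cells. Cytarabine served as internal standard, with three experiments.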

KB = assay: Cytotoxicity against human KB cells after 72 hrs by SRB assay; format: functional, cell-based; how it was run: as §1
MCF7 [2] = assay: Cytotoxicity against human MCF7cells after 72 hrs by SRB assay; format: functional, cell-based; details: MCF7, 72 h
HepG2 [3] = assay: Cytotoxicity against human HepG2 cells after 72 hrs by SRB assay; format: functional, cell-based; details: HepG2, 72 h
[4] = Cytotoxicity against HDF cells after 72 hrs by SRB assay; format: cell-based; details: Homo sapiens
HepG2 [5] = assay: Selectivity index, ratio of IC50 for HDF cells to IC50 for human HepG2 cells; format: functional
How it was run: (§2)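 SI is calculated as the IC50 in normal human dermal fibroblasts (HDF) divided by the IC50 in the respective cancer line. Both values come from 72 h SRB assays. SD is from three independent experiments.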

[6] = Selectivity index, ratio of IC50 for HDF cells to IC50 for human KB cells; format: functional; how it was run: as §2
HeLa [7] = assay: Selectivity index, ratio of IC50 for HDF cells to IC50 for human HeLa cells; format: functional; how it was run: as §2
143B [8] = assay: Cytotoxicity against human 143B cells after 72 hrs by SRB assay; format: functional, cell-based; how it was run: as §1
143B [9] = assay: Selectivity index, ratio of IC50 for HDF cells to IC50 for human 143B cells; format: functional; how it was run: as §2
143B [10] = assay: Cytotoxicity against human thymidine kinase deficient 143B cells after 72 hrs by SRB assay; format: functional, cell-based; how it was run: as §1
MCF7 [11] = assay: Selectivity index, ratio of IC50 for HDF cells to IC50 for human MCF7 cells; format: functional; how it was run: as §2
MCF7 [12] = assay: Potency index, ratio of IC50 for 5-fluoro-2'-deoxyuridine to IC50 for test compound for cytotoxicity against human MCF7cells after 72 hrs by SRB assay; format: functional
HeLa [13] = assay: Cytotoxicity against human HeLa cells after 72 hrs in presence of human recombinant cytochrome P450 isoform mixture by SRB assay; format: functional, cell-based

Structure (SMILES) | IC50 (HeLa [1]) | IC50 (KB) | IC50 (MCF7 [2]) | IC50 (HepG2 [3]) | IC50 [4] | Ratio IC50 (HepG2 [5]) | Ratio IC50 [6] | Ratio IC50 (HeLa [7]) | IC50 (143B [8]) | Ratio IC50 (143B [9]) | IC50 (143B [10]) | Ratio IC50 (MCF7 [11]) | Ratio IC50 (MCF7 [12]) | IC50 (HeLa [13])
COC(=O)[C@H](C)NP(=O)(OC[C@H]1O[C@@H](n2cc(F)c(=O)[nH]c2=O)C[C@@H]1O)Oc1ccccc1 (stereo partly drawn) | 23.5 µM | 18 µM | 29.1 µM | 25.9 µM | 43.1 µM |  |  |  |  |  |  |  |  | 
O=c1[nH]c(=O)n([C@H]2C[C@H](O)[C@@H](COP(=O)(NCC(F)(F)F)Oc3ccc(Cl)cc3)O2)cc1F (stereo partly drawn) | 3.09 µM | 1.93 µM | 1.82 µM | 3.48 µM | 4.19 µM | 1.2 | 2.17 | 1.36 | 1.8 µM | 2.33 | 2.51 µM | 2.3 |  | 
CCNP(=O)(OC[C@H]1O[C@@H](n2cc(F)c(=O)[nH]c2=O)C[C@@H]1OC(=O)OC(C)(C)C)Oc1ccc(Cl)cc1 (stereo partly drawn) | 2.66 µM | 3.37 µM | 1.42 µM | 4.26 µM | 6.02 µM | 1.41 | 1.79 | 2.26 | 4.4 µM | 1.37 | 9.11 µM | 4.24 | 9 | 
CCCCNP(=O)(OC[C@H]1O[C@@H](n2cc(F)c(=O)[nH]c2=O)C[C@@H]1O)Oc1ccc(Cl)cc1 (stereo partly drawn) | > 100 µM | > 100 µM | > 100 µM | > 100 µM | > 100 µM |  |  |  |  |  |  |  |  | > 100 µM
COC(=O)[C@H](C)NP(=O)(OC[C@H]1O[C@@H](n2cc(F)c(=O)[nH]c2=O)C[C@@H]1O)Oc1ccc(Cl)cc1 (stereo partly drawn) | 4.11 µM | 4.22 µM | 4.54 µM | 6.65 µM | 18.4 µM | 2.77 | 4.37 | 4.49 | 4.03 µM | 4.58 | 8.67 µM | 4.06 |  | 
CC(C)(C)OC(=O)O[C@H]1C[C@H](n2cc(F)c(=O)[nH]c2=O)O[C@@H]1COP(=O)(NCC(F)(F)F)Oc1ccc(Cl)cc1 (stereo partly drawn) | 14.6 µM | 14.6 µM | 4.05 µM | 18.8 µM | 37.1 µM |  |  |  | 0.28 µM |  | 2.01 µM |  |  | 
C=CCNP(=O)(OC[C@H]1O[C@@H](n2cc(F)c(=O)[nH]c2=O)C[C@@H]1OC(=O)OC(C)(C)C)Oc1ccc(Cl)cc1 (stereo partly drawn) | 19.1 µM | 16.5 µM | 12.8 µM | 17 µM | 27.2 µM |  |  |  |  |  |  |  |  | 
CCCCNP(=O)(OC[C@H]1O[C@@H](n2cc(F)c(=O)[nH]c2=O)C[C@@H]1OC(=O)OC(C)(C)C)Oc1ccc(Cl)cc1 (stereo partly drawn) | 76 µM | 66.4 µM | 80.1 µM | 64.2 µM | 87 µM |  |  |  |  |  |  |  |  | 71.4 µM
CCCNP(=O)(OC[C@H]1O[C@@H](n2cc(F)c(=O)[nH]c2=O)C[C@@H]1OC(=O)OC(C)(C)C)Oc1ccc(Cl)cc1 (stereo partly drawn) | 49.3 µM | 27.2 µM | 20.8 µM | 26 µM | 61.1 µM |  |  |  |  |  |  |  |  | 45.2 µM
CC(C)(C)OC(=O)O[C@H]1C[C@H](n2cc(F)c(=O)[nH]c2=O)O[C@@H]1COP(=O)(NCCCN=[N+]=[N-])Oc1ccc(Cl)cc1 (stereo partly drawn) | 52.5 µM | 54.9 µM | 58.5 µM | 46.9 µM | 57.2 µM |  |  |  |  |  |  |  |  | 24.1 µM
[N-]=[N+]=NCCCNP(=O)(OC[C@H]1O[C@@H](n2cc(F)c(=O)[nH]c2=O)C[C@@H]1O)Oc1ccc(Cl)cc1 (stereo partly drawn) | 22.2 µM | 22.6 µM | 27 µM | 22.6 µM | 41 µM |  |  |  |  |  |  |  |  | 13.5 µM
C=CCNP(=O)(OC[C@H]1O[C@@H](n2cc(F)c(=O)[nH]c2=O)C[C@@H]1O)Oc1ccc(Cl)cc1 (stereo partly drawn) | 89.3 µM | 38.7 µM | 94.5 µM | 96.7 µM | 92.1 µM |  |  |  |  |  |  |  |  | 
CC(C)(C)OC(=O)O[C@H]1C[C@H](n2cc(F)c(=O)[nH]c2=O)O[C@@H]1COP(=O)(NCCCCN=[N+]=[N-])Oc1ccc(Cl)cc1 (stereo partly drawn) | 36 µM | 35.6 µM | 35.4 µM | 58.9 µM | 48.3 µM |  |  |  |  |  |  |  |  | 17.7 µM
COC(=O)[C@H](C)NP(=O)(OC[C@H]1O[C@@H](n2cc(F)c(=O)[nH]c2=O)C[C@@H]1OC(=O)OC(C)(C)C)Oc1ccc(Cl)cc1 (stereo partly drawn) | 1.65 µM | 1.54 µM | 2.56 µM | 3.47 µM | 6.21 µM | 1.66 | 4.03 | 3.76 | 1.51 µM | 4.11 | 3.07 µM | 2.39 |  | 
[N-]=[N+]=NCCCCNP(=O)(OC[C@H]1O[C@@H](n2cc(F)c(=O)[nH]c2=O)C[C@@H]1O)Oc1ccc(Cl)cc1 (stereo partly drawn) | 72.1 µM | 71.3 µM | 67.6 µM | > 100 µM | > 100 µM |  |  |  |  |  |  |  |  | 20.6 µM
C#CCNP(=O)(OC[C@H]1O[C@@H](n2cc(F)c(=O)[nH]c2=O)C[C@@H]1OC(=O)OC(C)(C)C)Oc1ccc(Cl)cc1 (stereo partly drawn) | 4.36 µM | 4.37 µM | 4.71 µM | 3.66 µM | 7.21 µM | 1.97 | 1.65 | 1.65 | 3.02 µM | 2.39 | 3.62 µM | 1.53 |  | 
CC(C)(C)OC(=O)O[C@H]1C[C@H](n2cc(F)c(=O)[nH]c2=O)O[C@@H]1CO | 63.5 µM | 75.9 µM | 64.2 µM | 80.4 µM | > 100 µM |  |  |  | 18 µM |  | 47 µM |  |  | 
COC(=O)[C@H](C)NP(=O)(OC[C@H]1O[C@@H](n2cc(F)c(=O)[nH]c2=O)C[C@@H]1OC(=O)OC(C)(C)C)Oc1ccccc1 (stereo partly drawn) | 8.34 µM | 8.34 µM | 6.29 µM | 9.28 µM | 17.5 µM |  |  |  |  |  |  |  |  | 
CCCNP(=O)(OC[C@H]1O[C@@H](n2cc(F)c(=O)[nH]c2=O)C[C@@H]1O)Oc1ccc(Cl)cc1 (stereo partly drawn) | 50.2 µM | 50.4 µM | 27.2 µM | 41.9 µM | 61 µM |  |  |  |  |  |  |  |  | 45.9 µM
CNP(=O)(OC[C@H]1O[C@@H](n2cc(F)c(=O)[nH]c2=O)C[C@@H]1OC(=O)OC(C)(C)C)Oc1ccc(Cl)cc1 (stereo partly drawn) | 7.27 µM | 7.28 µM | 8.18 µM | 6.55 µM | 12.4 µM |  |  |  | 6.72 µM |  | 13.1 µM |  |  | 
CNP(=O)(OC[C@H]1O[C@@H](n2cc(F)c(=O)[nH]c2=O)C[C@@H]1O)Oc1ccc(Cl)cc1 (stereo partly drawn) | 5.78 µM | 4.45 µM | 4.44 µM | 9.34 µM | 11.8 µM | 1.27 | 2.66 | 2.05 | 2.12 µM | 5.58 | 12.7 µM | 2.66 |  | 
CCNP(=O)(OC[C@H]1O[C@@H](n2cc(F)c(=O)[nH]c2=O)C[C@@H]1O)Oc1ccc(Cl)cc1 (stereo partly drawn) | 8.19 µM | 8.21 µM | 19.4 µM | 5.39 µM | 16.3 µM |  |  |  | 2.41 µM |  | 16 µM |  |  | 
C#CCNP(=O)(OC[C@H]1O[C@@H](n2cc(F)c(=O)[nH]c2=O)C[C@@H]1O)Oc1ccc(Cl)cc1 (stereo partly drawn) | 10.6 µM | 25.3 µM | 12 µM | 24.5 µM | 31 µM |  |  |  | 3.61 µM |  | 3.9 µM |  |  | 
Nc1ccn([C@@H]2O[C@H](CO)[C@@H](O)[C@@H]2O)c(=O)n1 [CYTARABINE] |  |  |  | 2.86 µM | 4.99 µM | 1.75 | 1.23 | 1.41 | 2.06 µM | 2.42 | 16.9 µM | 1.31 |  | 
O=c1[nH]c(=O)n([C@H]2C[C@H](O)[C@@H](CO)O2)cc1F [FLOXURIDINE] |  |  |  | 8.91 µM | 13.1 µM | 1.47 | 1.5 | 2.01 | 6.02 µM | 2.17 | 14.1 µM | 1.07 |  | 
O=c1[nH]cc(F)c(=O)[nH]1 [FLUOROURACIL] |  |  |  | 6.6 µM | 7.02 µM | 1.06 | 1.45 | 1.13 | 13 µM | 0.54 | 16.3 µM | 1.08 |  | 
Oc1ccc(Cl)cc1 [PARACHLOROPHENOL] | 1680 µM | 1450 µM | 1880 µM | 1700 µM | 1850 µM |  |  |  |  |  |  |  |  | 
